Assay results: ChEMBL document CHEMBL4145606, “Microcystins Containing Doubly Homologated Tyrosine Residues from a Microcystis aeruginosa Bloom: Structures and Cytotoxicity” (J Nat Prod, 2018)
Starred links: 1 amine or outer side, 2 acyl side, 3 side chain; linkers in the order of their positions; H or OH if unused. Positions of bridges follow the written chain, without caps; N, C: chain ends. Non-standard residues stand in square brackets, D forms with d. Residues, ends and D or L forms follow the SMILES beside them. Adda = CO[C@@H](Cc1ccccc1)[C@@H](C)/C=C(C)/C=C/[C@H](N[*:1])[C@H](C)C(=O)[*:2]; dAsp(3S-Me) = C[C@H](C(=O)[*:3])[C@@H](N[*:1])C(=O)[*:2]; d(γGlu) = O=C(O)[C@@H](CCC(=O)[*:2])N[*:1]; NMeDha = C=C(NC)C(=O)O

Tests used:
HCT-116 = assay: Cytotoxicity against human HCT116 cells assessed as reduction in cell viability after 72 hrs by MTT assay; format: functional, cell-based
In short: (§1)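 Cells seeded in 96-well plates and incubated overnight at 37 °C. Treated with a range of concentrations (∼35 to 0.1 μM) for ∼72 h at 37 °C. Viability read by MTT assay. EC50 estimated from the dose-response curves.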

A549 = assay: Cytotoxicity against human A549 cells assessed as reduction in cell viability after 72 hrs by MTT assay; format: functional, cell-based; in short: as §1

SMILES | Activity (HCT-116) | EC50 (HCT-116) [µM] | Activity (A549) | EC50 (A549) [µM]
C=C1C(=O)N[C@H](C)C(=O)N[C@@H](CCc2ccc(O)cc2)C(=O)N[C@@H](C(=O)O)[C@H](C)C(=O)N[C@@H](CCCc2ccc(O)cc2)C(=O)N[C@@H](/C=C/C(C)=C/[C@H](C)[C@H](Cc2ccccc2)OC)[C@H](C)C(=O)N[C@@H](C(=O)O)CCC(=O)N1C | Dose-dependent effect | 3.3 | Dose-dependent effect | 0.36
C=C1C(=O)N[C@H](C)C(=O)N[C@@H](CCCc2ccc(O)cc2)C(=O)N[C@@H](C(=O)O)[C@H](C)C(=O)N[C@@H](CCCNC(=N)N)C(=O)N[C@@H](/C=C/C(C)=C/[C@H](C)[C@H](Cc2ccccc2)OC)[C@H](C)C(=O)N[C@@H](C(=O)O)CCC(=O)N1C |  | > 35 |  | 18
C=C1C(=O)N[C@H](CC(C)C)C(=O)N[C@@H](CC(C)C)C(=O)N[C@@H](C(=O)O)[C@H](C)C(=O)N[C@@H](Cc2ccc(O)cc2)C(=O)N[C@@H](/C=C/C(C)=C/[C@H](C)[C@H](Cc2ccccc2)OC)[C@H](C)C(=O)N[C@@H](C(=O)O)CCC(=O)N1C (Y[Adda][d(γGlu)][NMeDha][dL]L[dAsp(3S-Me)]-OH; lactam N-7) | Dose-dependent effect | 11 | Dose-dependent effect | 1.3
C=C1C(=O)N[C@H](C)C(=O)N[C@@H](CC(C)C)C(=O)N[C@@H](C(=O)O)[C@H](C)C(=O)N[C@@H](CCCNC(=N)N)C(=O)N[C@@H](/C=C/C(C)=C/[C@H](C)[C@H](Cc2ccccc2)OC)[C@H](C)C(=O)N[C@@H](C(=O)O)CCC(=O)N1C [MICROCYSTIN-LR] (R[Adda][d(γGlu)][NMeDha][dA]L[dAsp(3S-Me)]-OH; lactam N-7) |  | 35 |  | > 35
